Results of several laboratories.
Protocols differ between the studies behind these lines.
TYK2: Non-receptor tyrosine-protein kinase TYK2 (TYK2, Homo sapiens, UniProt P29597)
TYK2 JH2: Non-receptor tyrosine-protein kinase TYK2, JH2 (TYK2, Homo sapiens, UniProt P29597)

For `CC(C)(C)c1cc(C=C(C#N)C#N)cc(Br)c1O`, the remaining activity was 61.3% (TYK2; enzyme activity, inhibitor; 0.5 µM).
With `COc1ncccc1-c1cnn2ccc(N3CCN(C(=O)OC(C)C)CC3)nc12` the remaining binding was 76% (TYK2; binding, competition with immobilised ligand; 1 µM).
With `Cn1cc(-c2cc(F)cc(N3CCn4c(cc5c4CCCC5)C3=O)c2CO)cc(Nc2ccc(N3CCN(C4COC4)CC3)cn2)c1=O` the inhibition was 1% (TYK2; enzyme activity, inhibitor; 0.1 µM).
`Cn1cncc1[C@@](O)(COc1ccc(C#N)cc1-c1ccc(OC(F)(F)F)cc1)c1ccc(C#N)cc1` has a remaining binding of 100% (TYK2 JH2; cell-free assay, competition with immobilised ligand; 1 µM).
`Cn1cc(-c2cccc(N3CCc4c(sc5c4CC(C)(C)C5)C3=O)c2CO)cc(Nc2ccncn2)c1=O` gave an inhibition of 3% (TYK2; enzyme activity, inhibitor; 1 µM).
For `Nc1ncc(-c2nc(N3CCOCC3)nc(N3CCOCC3)n2)c(C(F)F)n1`, the remaining binding was 15% (TYK2 JH2; binding, competition with immobilised ligand; 10 µM).
The remaining binding of `Cc1nn(C)cc1-c1nc2c(N3CCN(Cc4ccc(Cl)cc4)CC3)c(Cl)cnc2[nH]1` is reported as 100% (TYK2 JH2; binding, competition with immobilised ligand; 1 µM).
`N#CC1(c2ccccn2)CCN(Cc2cc(C(=O)O)c(=O)n3ccccc23)CC1` gave a remaining binding of 93% (TYK2 JH2; cell-free assay, competition with immobilised ligand; 1 µM).
For `O=c1[nH]c2ccccc2n1C1CCN(Cc2ccc(-c3[nH]c4cc5ncnc5cc4nc3-c3ccccc3)cc2)CC1`, the remaining signal was 101% (TYK2; cell-free assay; 0.5 µM).
